# A selection: hits, their analogues and other compounds. The true share with any hit is near 5.1%.
# ERa SRC1 pot: ER-alpha (human) coactivator binding potentiation; TR-FRET ERalpha-LBD/SRC-Cy5 coactivator binding, 2 h; 100 = basal binding, no effect; coactivator binding (% of control), % at 25.6 µM; hit rate 1.3% among 86,000; in the data active = activity above about 200%;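 note: binding measured in presence of low estradiol as agonist stimulus; 0% = peptide alone without receptor and 100% = receptor with peptide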
# SF-1 act: SF-1 (human) activation. hit rate 1.9% among 65,000. activation, % at 10 µM. CHO-K1 Gal4-SF-1 LBD luciferase reporter; % increase over DMSO SF-1-specific signal. AID 522. Q13285;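 active = activation above the mean activation of all tested compounds plus 3 SD, cut at about 50% in these data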
# Target sequence (Q13285 whole entry, looked up, the tested form may be a part): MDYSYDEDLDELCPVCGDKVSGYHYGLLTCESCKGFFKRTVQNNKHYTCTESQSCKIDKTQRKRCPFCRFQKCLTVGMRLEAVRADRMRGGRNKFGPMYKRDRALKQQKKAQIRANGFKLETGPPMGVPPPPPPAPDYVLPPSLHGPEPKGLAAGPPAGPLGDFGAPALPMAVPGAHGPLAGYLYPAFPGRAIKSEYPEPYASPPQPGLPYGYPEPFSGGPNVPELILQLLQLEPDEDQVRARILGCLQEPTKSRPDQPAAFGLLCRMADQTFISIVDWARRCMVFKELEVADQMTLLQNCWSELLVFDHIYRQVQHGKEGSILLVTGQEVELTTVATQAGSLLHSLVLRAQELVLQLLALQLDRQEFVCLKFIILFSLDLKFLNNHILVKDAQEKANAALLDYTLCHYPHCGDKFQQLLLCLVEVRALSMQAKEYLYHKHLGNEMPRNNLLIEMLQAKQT
#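 Compound – one dose, 10 µM compound, 1% DMSO · Test system – transient Gal4-SF-1 LBD reporter, CHO-K1 · Input – 4,000 cells in each well · Read-out basis – percent activation relative to DMSO median and mock-transfected background · Replicates – single measurement per compound · Technique – steady-glow luciferase luminescence, read after 15 min reagent incubation · Timing – 20 h compound treatment, 37 °C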
# BAP1 inh: blocks human BAP1 ubiquitin-AMC hydrolysis. Q92560. recombinant BAP1, Ub-AMC hydrolysis fluorescence kinetic; hits give low values. calls only at 20 µM. hit rate 0.48% among 72,000. AID 436;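 active = activity remaining at or below 50% of control, provided the compound also passes the data quality filters; inactive = the rest, including low values that fail the filters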;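 note: 100% = DMSO wells rate and 0% = substrate alone blank rate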
# ERb SRC1 inh: blocks coactivator binding to human estrogen receptor beta. TR-FRET ER-beta LBD / SRC1-Cy5 peptide binding; receptor agonist-loaded with 1 µM estradiol. inhibition, % at 25.6 µM. hit rate 1.3% among 86,000. AID 633;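 active = compounds whose percent inhibition of the receptor-coactivator binding signal exceeds about 50% in the single-dose screen, limit read from the data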;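 note: 0% = receptor plus peptide wells without compound and 100% = peptide-only wells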
# ERa coact inh: blocks coactivator binding to human estrogen receptor alpha. hit rate 1.7% among 86,000. inhibition, % at 25.6 µM. TR-FRET ER-alpha LBD / SRC-1 peptide, estradiol-bound; in the data active = inhibition above about 50%;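 note: 0% = receptor plus peptide control and 100% = peptide only without receptor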
# RORa activator: activates the human nuclear receptor RORA; hit rate 1.5% among 65,000; CHO-K1 Gal4-RORA LBD luciferase reporter, luminescence; percent increase over mock-subtracted basal signal; activation, % at 10 µM;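 active = activation above the mean of all tested compounds plus 3 SD, cut at about 49% in these data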;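 note: 0% = DMSO-treated RORA cells and 100% = added signal equal to DMSO minus mock-transfected cells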
# * hit, by the source's call; i = inactive; · = no result given; [ ] = dose if it differs, or a comment.
SMILES,ERa SRC1 pot,SF-1 act,BAP1 inh,ERb SRC1 inh,ERa coact inh,RORa activator
COc1ccc(NS(=O)(=O)c2ccc(SC)cc2)cc1,108,-3,i,0,4,-13
O=C(Nc1cccc(Br)c1)c1cc2ccccc2o1,102,46,i,-3,9,71*
COc1ccc(-n2nc3c(c2NC(=O)c2c(OC)cccc2OC)CSC3)cc1,·,·,i,·,·,·
O=C(c1ccco1)N1CCN(C(=O)c2oc(=O)c3ccccc3c2-c2ccccc2)CC1,94,6,i,-9,-3,17
Cc1ccc2nc(N3CCN(C)CC3)c(C#N)cc2c1,98,9,i,-10,0,10
COc1ccc2c(c1)n([O-])c1c([n+]2=O)CCC1,65,9,i,51*,20,-8
Cc1cc(-c2ccccc2)n(-c2cc(N3CCCCC3)ncn2)n1,·,·,i,·,·,·
O=C(NC1CCCC1)c1cc(-c2cccs2)on1,95,20,i,40,6,109*
CCOc1ccc2[nH]c(=O)c(CN(Cc3ccc(F)cc3)C(=O)c3ccco3)cc2c1,77,30,·,20,45,15
COc1ccc(Br)cc1C1Nc2ccc3ncccc3c2C2=C1C(=O)CCC2 (configuration not stated),·,·,i,·,·,·
COc1ccc2nc(NC(=O)Cc3ccc(Cl)cc3)sc2c1,·,·,i,·,·,·
CCOc1cc(S(=O)(=O)N2CC=C(c3ccc(F)cc3)CC2)c(OCC)cc1-n1cnnn1,113,6,i,-34,-31,6
O=C(Nc1cnc2ccccc2c1)N1CCCCC1,93,33,i,3,6,72*
CCCC(=Nc1ccccc1)C1=C(O)C(C(=O)OC)C(C)(C)CC1=O (configuration not stated),129,6,i,-2,-1,-19
O=C(NC1CCCCC1)c1cc(-c2ccco2)on1,107,58*,i,-11,-3,18
O=C(Nc1ccc(-c2cn3ccsc3n2)cc1)c1ccc(F)c(S(=O)(=O)N2CCOCC2)c1,100,57*,i,5,6,42
Cc1cc(C)n2nc(C(=O)OCC(=O)c3cc(C)n(C)c3C)nc2n1,63,-15,i,51*[fluorescence artefact?],40,-5
O=S(=O)(c1ccc(Oc2ccc(-c3nnco3)cc2)nc1)N1CCC(Cc2ccccc2)CC1,99,-13,·,31,75*[fluorescence artefact?],-33
O=C(c1cc2nc(-c3ccccc3)cc(C(F)(F)F)n2n1)N1CCOCC1,106,11,i,-1,-9,13
COc1cccc(C(=O)Nc2nc(-c3ccc(F)cc3)cs2)c1,·,·,i,·,·,·
COc1cccc(C(=O)Nc2c3c(nn2-c2ccc(Oc4ccccc4)cc2)CSC3)c1OC,·,·,i,·,·,·
O=C(OCc1nc2ccccc2s1)c1cccc(S(=O)(=O)N2CCOCC2)c1,77,28,i,-4,-1,45
Cc1ccc(NC(=O)C2CCCN(c3ncccn3)C2)cc1F (configuration not stated),106,67*,i,-26,-10,46
Cc1ccc(NC(=O)Cn2c3ccccc3c(=O)c3ccccc32)cc1C,·,·,i,·,·,·
CCCc1cc(C(N)=O)c(NC(=O)c2ccco2)s1,92,60*,i,19,14,59*
SMILES,ERa SRC1 pot,SF-1 act,BAP1 inh,ERb SRC1 inh,ERa coact inh,RORa activator
O=C(O)c1ccc(Cl)c2c1C1C=CCC1C(c1ccccn1)N2 (configuration not stated),15,-17,i,87*[fluorescence artefact?],65*[fluorescence artefact?],1
Cc1ccc(CNc2nc3ccccc3n3nnnc23)cc1,209*[fluorescence artefact?],33,i,38,51*,22
COc1ccc2oc(=Nc3ccccc3OC)c(C(=O)NC(C)=O)cc2c1,·,·,i,·,·,·
O=S(=O)(Nc1ccc(-c2nc3cccnc3s2)cc1)c1ccc(Cl)s1,87,·,·,11,77*[fluorescence artefact?],·
CCn1c(SCC(=O)N2CCOCC2)nc2oc3c(Cl)cc(Cl)cc3c(=O)c2c1=O,64,-14,·,52*,65*[fluorescence artefact?],-41
Cc1ccc(-c2cc(C(=O)Nc3ccccc3C)c3ccccc3n2)o1,66,·,·,56*[fluorescence artefact?],78*[fluorescence artefact?],·
O=[N+]([O-])c1ccc(N2CCN(S(=O)(=O)c3ccccc3)CC2)cc1NCc1ccc(Cl)cc1,·,·,i,·,·,·
COc1ccc(-c2n[nH]c(C(F)(F)F)c2-c2cc3ccccc3o2)c(O)c1,239*,-2,·,6,1,-3
CC(C)CCn1cnc2c([nH]c3cccc(Cl)c32)c1=O,596*[fluorescence artefact?],-7,i,17,15,13
COc1ccc(NC(=O)CSc2nc3c(cc2C#N)CN(C)CC3)cc1,34,13,i,56*,93*[fluorescence artefact?],-8

# From PubChem BioAssay
